Data reported in ChEMBL document CHEMBL3763092, “Design and synthesis of pyrrolobenzodiazepine-gallic hybrid agents as p53-dependent and -independent apoptogenic signaling in melanoma cells” (Eur J Med Chem, 2016).
The source made the active and inactive calls. No cut-off for these calls is given here.

How the values were obtained:
A-375 [1] = assay: Cytotoxicity against human A375 cells expressing p53 wild type assessed as cell viability at 1 uM after 24 hrs by MTT assay; type: functional; conditions: A-375, 24 h, read-out: Activity
Method in brief: (§1)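 Cells were exposed to compound at 1 µM for 24 h, then growth and viability were read by MTT assay. Media: A375 in DMEM; RPMI7951 and MCF-7 in MEM; A549 in RPMI1640; H1299 in DMEM-F12; all with 10% FCS and penicillin/streptomycin, at 37 °C and 5% CO2. Fibroblasts came from adult foreskin. DMSO stocks were 10 mM.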

[2] = Cytotoxicity against human RPMI7951 cells expressing p53 mutant assessed as cell viability at 1 uM after 24 hrs by MTT assay; type: functional; conditions: RPMI-7951, 24 h, read-out: Activity; method in brief: as §1
MCF7 = assay: Cytotoxicity against human MCF7 cells expressing p53 wild type assessed as cell viability at 1 uM after 24 hrs by MTT assay; type: functional; conditions: MCF7, 24 h, read-out: Activity; method in brief: as §1
A549 = assay: Cytotoxicity against human A549 cells assessed as cell viability at 1 uM after 24 hrs by MTT assay; type: functional; conditions: A549, 24 h, read-out: Activity; method in brief: as §1
[3] = Cytotoxicity against p53 knockout human H1299 cells assessed as cell viability at 1 uM after 24 hrs by MTT assay; type: functional; conditions: NCI-H1299, 24 h, read-out: Activity; method in brief: as §1
[4] = Cytotoxicity against human fibroblast cells expressing p53 wild type assessed as cell viability at 1 uM after 24 hrs by MTT assay; type: cell-based; conditions: read-out: Activity; method in brief: as §1
A-375 [5] = assay: Induction of reactive oxygen species generation in human A375 cells expressing p53 wild type assessed as increase in intracellular H2O2 level at 0.5 uM after 24 hrs by DCFH-DA staining based fluorescence analysis; type: functional, cell-based
Method in brief: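 A375 cells were treated with 0.5 µM for 0, 12 and 24 h and stained with DCFH-DA to detect intracellular H2O2.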

A-375 [6] = assay: Induction of DNA lesion in human A375 cells expressing p53 wild type assessed as increase in 8-oxoguanine expression at 0.5 uM after 24 hrs by immunohistochemical analysis; type: functional, cell-based
Method in brief: (§2)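 A375 cells on coverslips (1 × 10^4) were treated with 0.5 µM for 24 h. Cells were fixed in 4% formaldehyde for 5 min at 4 °C, permeabilized with 0.5% Triton X-100, and blocked with 5% BSA at 37 °C for 45 min. Primary antibodies were applied for 1 h at RT: mouse anti-p-ATR and anti-p-ATM 1:1000, anti-8-oxoguanine 1:250, COX IV and cytochrome c 1:1000. Secondary antibodies (rhodamine for 8-oxoguanine) followed for 30 min. DAPI counterstain.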

A-375 [7] = assay: Induction of DNA damage in human A375 cells expressing p53 wild type assessed as increase in ATR/ATM activation at 0.5 uM after 24 hrs by immuohistochemistry analysis; type: functional, cell-based; method in brief: as §2
A-375 [8] = assay: Increase in Chk1 phosphorylation in human A375 cells expressing p53 wild type at 0.5 uM after 24 hrs by western blot analysis; type: functional, cell-based
Method in brief: (§3)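 A375 cells were exposed to 0.5 µM for 24 h, and lysates were immunoblotted with specific antibodies (p53, Cdc25c, p-Chk1, Bcl-xL, PARP, caspase-3). GAPDH served as loading control. Three independent experiments.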

A-375 [9] = assay: Decrease in Cdc25c level in human A375 cells expressing p53 wild type at 0.5 uM after 24 hrs by western blot analysis; type: functional, cell-based; method in brief: as §3
A-375 [10] = assay: Effect on cell cycle distribution in human A375 cells expressing p53 wild type assessed as number of cells at S-phase at 0.5 uM after 24 hrs by FACS analysis (reference value: 13.8 %); type: functional
A-375 [11] = assay: Effect on cell cycle distribution in human A375 cells expressing p53 wild type assessed as number of cells at G2/M phase at 0.5 uM after 24 hrs by FACS analysis (reference value: 12.1 %); type: functional
A-375 [12] = assay: Effect on cell cycle distribution in human A375 cells expressing p53 wild type assessed as number of cells at G0/G1 phase at 0.5 uM after 24 hrs by FACS analysis Rvb = 74.1 %); type: functional
A-375 [13] = assay: Effect on cell cycle distribution in human A375 cells expressing p53 wild type assessed as number of cells at subG1 phase at 0.5 uM after 24 hrs by FACS analysis (reference value: 1 %); type: functional
A-375 [14] = assay: Induction of apoptosis in human A375 cells expressing p53 wild type assessed as increase in p53 levels at 0.5 uM after 24 hrs by western blot analysis; type: functional, cell-based; method in brief: as §3
A-375 [15] = assay: Induction of apoptosis in human A375 cells expressing p53 wild type assessed as decrease in Bcl-xl levels at 0.5 uM after 24 hrs by western blot analysis; type: functional, cell-based; method in brief: as §3
A-375 [16] = assay: Induction of apoptosis in human A375 cells expressing p53 wild type assessed as increase in cleaved caspase-3 levels at 0.5 uM after 24 hrs by western blot analysis; type: functional, cell-based; method in brief: as §3
A-375 [17] = assay: Induction of apoptosis in human A375 cells expressing p53 wild type assessed as increase in cleaved PARP levels at 0.5 uM after 24 hrs by western blot analysis; type: functional, cell-based; method in brief: as §3
A-375 [18] = assay: Induction of apoptosis in human A375 cells expressing p53 wild type assessed as increase in p53 mRNA level by RT- qPCR analysis; type: functional, cell-based; conditions: TDE = time-dependent effect
Method in brief: (§4)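 Quantitative real-time PCR on A375 cells over a time course, measuring p53, bax and bcl-xl mRNA normalized to GAPDH mRNA.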

A-375 [19] = assay: Induction of apoptosis in human A375 cells expressing p53 wild type assessed as increase in bax mRNA level by RT- qPCR analysis; type: functional, cell-based; conditions: TDE = time-dependent effect; method in brief: as §4
A-375 [20] = assay: Induction of apoptosis in human A375 cells expressing p53 wild type assessed as decrease in bcl-xl mRNA level by RT- qPCR analysis; type: functional, cell-based; conditions: TDE = time-dependent effect; method in brief: as §4
A-375 [21] = assay: Induction of apoptosis in human A375 cells expressing p53 wild type assessed as decrease in mitochondrial membrane potential at 0.5 uM after 12 hrs by DiOC6 dye based flow cytometry; type: functional, cell-based
Method in brief: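 A375 cells were treated with 0.5 µM for 0, 12 and 24 h, labeled with DiOC6 and analyzed by flow cytometry. Three independent experiments.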

A-375 [22] = assay: Induction of apoptosis in human A375 cells expressing p53 wild type assessed as increase release of cytochrome c from mitochondria to cytosol at 0.5 uM after 24 hrs by immunofluorescence analysis; type: functional, cell-based; method in brief: as §2
A-375 [23] = assay: Induction of apoptosis in human A375 cells expressing p53 wild type assessed as lysosomal H+ concentration at 0.5 uM after 24 and 48 hrs by flow cytometric analysis; type: functional, cell-based
Method in brief: (§5)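 Cells were loaded with LysoTracker Green (75 nM) for 15 min at 37 °C before treatment with 0.5 µM for the indicated times. After washing, mean fluorescence was quantified by flow cytometry. For p53 knockdown, A375 cells (6 × 10^4/well, antibiotic-free DMEM) were transfected with 30 nM tp53 siRNA or non-target siRNA using Lipofectamine RNAiMAX and harvested at 24 h.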

A-375 [24] = assay: Induction of apoptosis in human A375 cells transfected with siRNA p53 assessed as decrease in lysosomal H+ concentration at 0.5 uM after 24 and 48 hrs by flow cytometric analysis; type: functional, cell-based; method in brief: as §5
RPMI-7951 [25] = assay: Induction of apoptosis in human RPMI7951 cells expressing p53 mutant assessed as decrease in lysosomal H+ concentration at 0.5 uM after 24 and 48 hrs by flow cytometric analysis; type: functional, cell-based; method in brief: as §5
RPMI-7951 [26] = assay: Induction of apoptosis in human RPMI7951 cells expressing p53 mutant assessed as increased release of cathepsin D to cytosol at 0.5 uM by immunofluorescent staining analysis; type: functional, cell-based
Method in brief: (§6)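 RPMI7951 cells on coverslips (1 × 10^4) were treated with 0.5 µM for 24 h. Immunofluorescence steps: fixation in 4% formaldehyde, permeabilization with 0.5% Triton X-100, blocking with 5% BSA. Primary antibodies: rabbit anti-cathepsin D and mouse anti-LAMP-1 at 1:500, cytochrome c and COX IV at 1:1000, 1 h at RT. Secondary antibodies for 30 min. DAPI counterstain.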

RPMI-7951 [27] = assay: Induction of apoptosis in human RPMI7951 cells expressing p53 mutant assessed as increased release of cytochrome c to cytosol at 0.5 uM by immunofluorescent staining analysis; type: functional, cell-based; method in brief: as §6
RPMI-7951 [28] = assay: Induction of apoptosis in human RPMI7951 cells expressing p53 mutant assessed as PARP cleavage at 0.5 uM after 24 hrs by western blot analysis; type: functional, cell-based
A-375 [29] = assay: Cytotoxicity against human A375 cells expressing p53 wild type assessed as colony formation at 0.5 uM after 10 days by SRB assay; type: functional, cell-based
Method in brief: (§7)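 Cells were seeded at 100 per well and treated from the second day. Medium containing 0.5 µM agent was renewed every 3 days. After 10 days of treatment, colonies were stained with SRB and photographed. Three independent experiments.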

RPMI-7951 [30] = assay: Cytotoxicity against human RPMI7951 expressing p53 mutant cells assessed as colony formation at 0.5 uM after 10 days by SRB assay; type: functional, cell-based; method in brief: as §7

COc1cc2c(cc1OCCCCNC(=O)c1cc(OC)c(OC)c(OC)c1)N=C[C@@H]1CCCN1C2=O
viability at 1 µM (A-375 [1]): 79.5% | viability at 1 µM [2]: 83% | viability at 1 µM (MCF7): 96.3% | viability at 1 µM (A549): 100% | viability at 1 µM [3]: 95% | viability at 24 h, 1 µM [4]: 98.2%

COc1cc2c(cc1OCCCCCCNC(=O)c1cc(OC)c(OC)c(OC)c1)N=C[C@@H]1CCCN1C2=O
viability at 1 µM (A-375 [1]): 86.5% | viability at 1 µM [2]: 69.6% | viability at 1 µM (MCF7): 95.4% | viability at 1 µM (A549): 101% | viability at 1 µM [3]: 92.4% | viability at 24 h, 1 µM [4]: 94.9%

COc1cc2c(cc1OCCCNC(=O)c1cc(OC)c(OC)c(OC)c1)N=C[C@@H]1CCCN1C2=O
viability at 1 µM (A-375 [1]): 82.6% | viability at 1 µM [2]: 97.7% | viability at 1 µM (MCF7): 94.6% | viability at 1 µM (A549): 96.1% | viability at 1 µM [3]: 96.4% | viability at 24 h, 1 µM [4]: 101%

COc1cc2c(cc1OCCCCCOc1cc(OC)c(OC)c(OC)c1)N=C[C@@H]1CCCN1C2=O
Activity (A-375 [5]): Active | Activity (A-375 [6]): Active | Activity (A-375 [7]): Active | Activity (A-375 [8]): Active | inhibition (A-375 [9]): Active | Activity (A-375 [10]): 37% | Activity (A-375 [11]): 4.2% | Activity (A-375 [12]): 45.8% | Activity (A-375 [13]): 16% | Activity (A-375 [14]): Active | Activity (A-375 [15]): Active | Activity (A-375 [16]): Active | Activity (A-375 [17]): Active | Activity (A-375 [18]): tde | Activity (A-375 [19]): tde | Activity (A-375 [20]): tde | Activity (A-375 [21]): Active | Activity (A-375 [22]): Active | Activity (A-375 [23]): inactive | Activity (A-375 [24]): Active | Activity (RPMI-7951 [25]): Active | Activity (RPMI-7951 [26]): Active | Activity (RPMI-7951 [27]): Active | Activity (RPMI-7951 [28]): Active | viability at 1 µM (A-375 [1]): 37.7% | viability at 1 µM [2]: 64.6% | viability at 1 µM (MCF7): 55% | viability at 1 µM (A549): 78% | viability at 1 µM [3]: 69.4% | viability at 24 h, 1 µM [4]: 111% | inhibition (A-375 [29]): Active | inhibition (RPMI-7951 [30]): Active
